Series [1] relates to Plasmodium falciparum. Kind of series: Antimalarial activity against synchronized ring stage Plasmodium falciparum 3D7 transfected with nano-luciferase assessed as parasite growth inhibition after 72 hrs by Nano-Glo luciferase assay. It counts as functional, organism-based. The conditions noted are these: 3D7, 72 h. Summed up: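 Assays started at 1% ring stage and 2% hematocrit, with serial RPMI dilutions from 20 mM ethanol stocks. Cultures were lysed with an equal volume of 0.02% saponin buffer containing Nano-Glo substrate, and luminescence was read for 30 s. IC50 was fitted by variable-slope nonlinear regression; 3 experiments ×3 technical replicates.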

Series [2] concerns Plasmodium falciparum. Kind of series: Antimalarial activity against synchronized ring stage Plasmodium falciparum 3D7 transfected with nano-luciferase assessed as parasite growth inhibition at 200 uM after 72 hrs by Nano-Glo luciferase assay. It counts as functional, organism-based.
Series [3] in a line: Selectivity index, ratio of IC50 for African green monkey Vero cells to IC50 for synchronized ring stage Plasmodium falciparum 3D7 transfected with nano-luciferase. The class given is toxicity. The conditions noted are these: read-out: Ratio IC50.
Another series has as its system Vero. Kind of series: Cytotoxicity against African green monkey Vero cells after 72 hrs by MTT assay. The class given is cell-based. The conditions noted are these: Chlorocebus sabaeus. Put shortly:
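Vero cells in DMEM with 10% FBS and penicillin/streptomycin, 37 °C, 5% CO₂, seeded at 3000 cells/well. Compounds came from 27 or 25 mM DMSO stocks diluted in medium, with matching DMSO controls. After 72 h, cells got 0.5 mg/mL MTT for 4 h at 37 °C; formazan was dissolved in DMSO and absorbance read at 562 nm.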
(Tetrazolium assays rely on reduction of a dye to a coloured formazan, in cell work by metabolically active cells.)

Series [4] concerns Plasmodium falciparum. Kind of series: Antimalarial activity against synchronized ring stage Plasmodium falciparum 3D7 transfected with nano-luciferase assessed as parasite growth inhibition after 48 hrs by Nano-Glo luciferase assay. It counts as functional, organism-based. The conditions noted are these: 3D7, 48 h. Put shortly:
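nLuc-exporting transfected 3D7 rings were sorbitol-synchronized and cultured in RPMI-1640/0.5% Albumax I under 5% CO₂/5% O₂/90% N₂. Assays started at 1% ring stage and 2% hematocrit, with serial RPMI dilutions from 20 mM ethanol stocks. Cultures were lysed with an equal volume of 0.02% saponin buffer containing Nano-Glo substrate, and luminescence was read for 30 s. IC50 was fitted by variable-slope nonlinear regression; 3 experiments ×3 technical replicates.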

Series [5] concerns Erythrocyte. Kind of series: Hemolytic activity in erythrocytes (unknown origin) at 100 uM. It counts as ADME, cell-based.
Series [6] relates to Erythrocyte. Kind of series: Hemolytic activity in erythrocytes (unknown origin) at 200 uM. The class given is ADME, cell-based.
In series [7] the test system is Plasmodium falciparum. Kind of series: Antimalarial activity against synchronized ring stage Plasmodium falciparum 3D7 assessed as parasite growth inhibition measured after 24 to 96 hrs. The class given is functional, organism-based. The conditions noted are these: in the assay text read “24 to 72 hrs” for “24 to 96 hrs”. Put shortly:
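Sorbitol-synchronized 3D7 rings grown in RPMI-1640 with 0.5% Albumax I under 5% CO₂/5% O₂/90% N₂. Started at 1% ring stage, 2% hematocrit, with serial dilutions in RPMI from 20 mM ethanol stocks, plus ethanol solvent controls. Followed up to 72 h. Growth was read by SYBR Green I lysis-buffer staining (485/520 nm) and confirmed by Giemsa smears. IC50 came from variable-slope nonlinear regression; 3 experiments ×3 technical replicates.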

Calls of active or inactive are those of the source. No cut-off for these calls is given here.

Broadly, the IC50 is the midpoint of a concentration-inhibition curve. On to `O=C(O)c1ccccc1SCc1cn(CCc2ccccc2)nn1`, for which, in the series on Plasmodium falciparum [1], the IC50 is above 200 µM. In the series on Plasmodium falciparum [2], the outcome was Active.
On the same counts, the results for `CCOC(=O)CCSc1ccccc1C(=O)O` are above 200 µM and “Active”.
As for `O=C(O)c1ccccc1SCc1cn(C/C=C/c2ccccc2)nn1`, the selectivity ratio in series [3] is above 3.06. Moreover, the results for the 50% inhibitory concentration (IC50) in the series with Plasmodium falciparum [1] and in the series on Vero were 65.3 µM and above 200 µM, respectively. Besides, the outcome with Plasmodium falciparum [2] was Active.
For the compound `C[C@H]1[C@H](OC(=O)CCC(=O)O)O[C@@H]2O[C@@]3(C)CC[C@H]4[C@H](C)CC[C@@H]1[C@@]24OO3` [ARTESUNATE], the IC50 in the series with Plasmodium falciparum [4] fell in the range of 0.00164 to 0.00174 µM.
Take `CCCCCCCCCCCCCCCCn1cc(CSc2ccccc2C(=O)O)nn1`: the selectivity ratio in series [3] is 1.86. For the same compound, the concentration for half-maximal inhibition (IC50) in the series on Plasmodium falciparum [1] is 14.4 µM; in the series with Vero it was 27 µM. Moreover, the Activity entry with Erythrocyte [5] is on record as “Non-Toxic”; with Erythrocyte [6], “Toxic”. Further, the outcome in the series with Plasmodium falciparum [2] was Active.
With `C/C(=C\CSc1ccccc1C(=O)O)CCCC(C)CCCC(C)CCCC(C)C` (centres undefined), the selectivity ratio in series [3] worked out at 3.87. Besides, the IC50 in the series on Plasmodium falciparum [1] came to 13.4 µM; in the series with Vero, 52 µM. For the same compound, the result in the series on Plasmodium falciparum [2] was Active.
For `O=C(O)c1ccccc1SC1CCCCC1`, the 50% inhibitory concentration (IC50) with Plasmodium falciparum [1] is above 200 µM. The result in the series with Plasmodium falciparum [2] was Active.
`CCCCCCCCCCCCCn1cc(CSc2ccccc2C(=O)O)nn1`: in series [3], the selectivity ratio worked out at 2.99. For the same compound, the IC50 was found to be 19.8 µM in the series with Plasmodium falciparum [1] and 59 µM in the series on Vero. Also, the outcome with Plasmodium falciparum [2] was Active.
For `O=C(O)c1ccccc1SCc1cn(CCCc2ccccc2)nn1`, the half-maximal inhibitory concentration (IC50) with Plasmodium falciparum [1] was above 200 µM. Moreover, the result with Plasmodium falciparum [2] was Active.
On to `CCCCCCCCSc1ccccc1C(=O)O`, for which the IC50 in the series on Plasmodium falciparum [1] was above 200 µM. Also, the result with Plasmodium falciparum [2] was Active.
On the same counts, the results for `O=C(O)c1ccccc1SC/C=C/c1ccccc1` are above 200 µM and “Active”.
For `CCOC(=O)CCn1cc(CSc2ccccc2C(=O)O)nn1`, the IC50 with Plasmodium falciparum [1] was above 200 µM. Besides, the outcome with Plasmodium falciparum [2] was Active.
On the same counts, the results for `O=C(O)c1ccccc1SCc1cn(Cc2ccccc2)nn1` are above 200 µM and “Active”.
On the same counts, the results for `CCCCCCCCCCn1cc(CSc2ccccc2C(=O)O)nn1` are above 200 µM and “Active”.
On the same counts, the results for `CC(C)=CCn1cc(CSc2ccccc2C(=O)O)nn1` are above 200 µM and “Active”.
Regarding `CC(C)=CCC/C(C)=C/CSc1ccccc1C(=O)O`, the concentration for half-maximal inhibition (IC50) in the series with Plasmodium falciparum [1] was above 200 µM. In addition, in the series on Plasmodium falciparum [2], the result was Active.
On the same counts, the results for `O=C(O)c1ccccc1SCc1cn(C2CCCCC2)nn1` are above 200 µM and “Active”.
On the same counts, the results for `CC(C)=CCC/C(C)=C/Cn1cc(CSc2ccccc2C(=O)O)nn1` are above 200 µM and “Active”.
Consider `CC(C)=CCC/C(C)=C/CC/C(C)=C/CSc1ccccc1C(=O)O` [SALIRASIB], for which the selectivity ratio in series [3] stood at 10.3. The figures for the concentration for half-maximal inhibition (IC50) in the series with Plasmodium falciparum [1], with Plasmodium falciparum [7] and in the series with Vero were 20.3 µM, 14 µM and 210 µM, respectively. Moreover, the result in the series on Plasmodium falciparum [2] was Active.
Consider `CCCCCCCCCCSc1ccccc1C(=O)O`, for which the IC50 in the series with Plasmodium falciparum [1] is above 200 µM. Moreover, in the series with Plasmodium falciparum [2], the outcome was Active.
Regarding `C/C(=C\Cn1cc(CSc2ccccc2C(=O)O)nn1)CCCC(C)CCCC(C)CCCC(C)C` (centres undefined), the selectivity ratio in series [3] came out at 3.67. In addition, the IC50 with Plasmodium falciparum [1] was 9.75 µM; in the series on Vero, 34 µM. Besides, the Activity entry in the series with Erythrocyte [5] was “Non-Toxic”; with Erythrocyte [6], “Toxic”. Further, the result in the series with Plasmodium falciparum [2] was Active.
With `O=C(O)c1ccccc1SCc1cn(Cc2ccc3ccccc3c2)nn1`, in series [3], the selectivity ratio amounted to 6.95. Further, the IC50 in the series on Plasmodium falciparum [1] stood at 20.5 µM; with Vero, 143 µM. In the series on Plasmodium falciparum [2], the outcome was Active.
Take `CC(C)=CCSc1ccccc1C(=O)O`: the IC50 with Plasmodium falciparum [1] was above 200 µM. Besides, the outcome in the series with Plasmodium falciparum [2] was Active.
Turning to `C#CCSc1ccccc1C(=O)O`, in the series with Plasmodium falciparum [1], the half-maximal inhibitory concentration (IC50) was above 200 µM. For the same compound, the result in the series on Plasmodium falciparum [2] was Active.
For `CCCCCCCCn1cc(CSc2ccccc2C(=O)O)nn1`, the IC50 in the series on Plasmodium falciparum [1] is above 200 µM. The result with Plasmodium falciparum [2] was Active.
For `CC(C)=CCC/C(C)=C/CC/C(C)=C/Cn1cc(CSc2ccccc2C(=O)O)nn1`, the selectivity ratio in series [3] was above 7.7. The half-inhibitory concentration (IC50) in the series with Plasmodium falciparum [1] was 26 µM; with Vero, above 200 µM. Moreover, in the series on Plasmodium falciparum [2], the result was Active.
With `CCOC(=O)Cn1cc(CSc2ccccc2C(=O)O)nn1`, the IC50 in the series on Plasmodium falciparum [1] is above 200 µM. The outcome in the series with Plasmodium falciparum [2] was Active.

The values above are taken from ChEMBL document CHEMBL4311937, “Repositioning Salirasib as a new antimalarial agent” (Medchemcomm, 2019).
